The list is not random: actives were taken first. Their share in the collection is about 5.8%.
KDM4C inh – inhibitors of GASC-1 (KDM4C) histone demethylase, primary screen, biochemical, single concentration HTS | GST-KDM4C 2-372, H3K9me3 peptide, LANCE TR-FRET | inhibition, % at 12.5 µM | 96,000 tested, 0.15% active;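 active = mean replicate inhibition above about 25%, with at least 55% of replicates also reaching it, limit read from the data, passing the limit was not always enough; inconclusive = only one of those two conditions met; inactive = neither condition met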
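Assay system: GST-GASC-1 enzyme fragment 2-372 | Amount: 10 nM enzyme | Medium: HEPES buffer, pH 7.5, plus ascorbate | Reagent: H3K9me3 peptide substrate, Fe(II), 2-oxoglutarate | Doses: Single-point compound screen | Incubation: 30 min demethylation and 1 h detection at room temperature | Measured by: LANCE TR-FRET, excitation 340 nm, emissions 618 and 671 nm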
Pf Dd2 growth – P. falciparum Dd2 growth inhibitors, primary screen, SYBR Green fluorescence, single dose replicates; 94,000 tested, 2.3% active; 72 h; active compounds read low; AID 1159554, 2015; activity change, % at 10 µM; in the data active = activity change below about -80%; inconclusive = no clear call, values can overlap the other calls
T cruzi growth-1 – T. cruzi intracellular proliferation inhibitors, primary screen, cell-based, beta-gal Tulahuen parasites, NIH3T3 host, luminescence; AID 624255, 2012; inhibition, % at 8.34 µM; T. cruzi beta-gal in NIH3T3, GalScreen luminescence, 90 h; 77,000 tested, 5.9% active;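 active = mean inhibition above about 93%, with at least 55% of replicates each passing it, limit read from the data, passing the limit was not always enough; inconclusive = only one of those two conditions holds; inactive = neither condition holds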
IDH1 mut inh – inhibitors of IDH1 R132H reductase, primary screen, biochemical, plate reader, single point; inhibition, % at 10 µM; 70,000 tested, 0.18% active; diaphorase/resazurin fluorescence, 60 min; Isocitrate dehydrogenase [NADP] cytoplasmic (Homo sapiens), O75874; in the data active = inhibition above about 34%; inconclusive = no clear call, values can overlap the other calls; inactive = below about 11%;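 also: 0% = DMSO and 100% = no enzyme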
Target sequence (O75874 whole entry R132H): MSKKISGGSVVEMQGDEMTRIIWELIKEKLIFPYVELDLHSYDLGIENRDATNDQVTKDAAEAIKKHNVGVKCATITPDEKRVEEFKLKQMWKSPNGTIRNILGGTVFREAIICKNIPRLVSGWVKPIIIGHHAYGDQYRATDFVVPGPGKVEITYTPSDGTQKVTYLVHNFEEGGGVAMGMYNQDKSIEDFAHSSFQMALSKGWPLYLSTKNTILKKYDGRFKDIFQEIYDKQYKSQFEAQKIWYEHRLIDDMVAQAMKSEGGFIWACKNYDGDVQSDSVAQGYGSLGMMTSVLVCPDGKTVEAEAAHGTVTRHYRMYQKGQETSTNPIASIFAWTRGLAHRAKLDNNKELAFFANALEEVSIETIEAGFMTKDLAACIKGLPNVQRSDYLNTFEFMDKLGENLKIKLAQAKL
T cruzi growth-2 – T. cruzi intracellular proliferation inhibitors, confirmation, cell-based, NIH3T3 host, beta-gal parasite, luminescence, cherry-pick | shares compounds with T cruzi growth-1 | T. cruzi beta-gal in NIH3T3, GalScreen luminescence, 90 h | inhibition, % at 8.35 µM | 5,600 tested, 72% active;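 active = mean replicate inhibition above about 95% and at least 55% of replicates individually reaching it, limit read from the data; inconclusive = only one of the two criteria is met; inactive = neither criterion is met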
T cruzi growth-3 – inhibitors of intracellular T. cruzi replication, confirmation, NIH3T3 host cells, beta-gal parasites, cherry-pick, set 2 | 5,600 tested, 21% active | inhibition, % at 2.09 µM | T. cruzi beta-gal in NIH3T3, GalScreen luminescence, 90 h | shares compounds with T cruzi growth-1;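 active = mean inhibition above about 95%, with at least 55% of replicates also reaching it, limit read from the data; inconclusive = meets just one of the two conditions; inactive = meets neither condition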;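 also: plate controls were neutral control median for no effect and positive control median for full effect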
3T3 cytotox – cytotoxicity in mouse NIH/3T3 fibroblasts, confirmation, cytotoxicity control for T. cruzi proliferation inhibitor project, cell-based, cherry-pick, single point; NIH/3T3 viability, CellTiter-Glo ATP luminescence, 90 h; cytotoxicity (signal decrease), % at 8.35 µM; 5,600 tested, 14% active; shares compounds with T cruzi growth-1; AID 651742, 2012;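 active = mean signal decrease across replicates above about 35% based on untreated-well scatter, with enough replicates individually passing, limit read from the data; inconclusive = no rule stated though some were filed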;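 also: 0% = median of neutral control wells and 100% = median of positive control wells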
NIH3T3 tox 2 – NIH/3T3 fibroblast cytotoxicity, confirmation, cytotoxicity control, cell-based, cherry-pick, single point, set 2; NIH/3T3 viability, CellTiter-Glo ATP luminescence, 90 h; inhibition, % at 24.9 µM; 5,600 tested, 56% active; shares compounds with T cruzi growth-1; AID 651744, 2012;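 active = mean loss of cell viability signal at or above a set limit, and enough replicates individually reaching it; inconclusive = meets only the mean limit or only the replicate share; inactive = meets neither condition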;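 also: 0% = median of neutral control wells and 100% = median of positive control wells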
* hit, by the source's call.

What do the screens show for `C[C@@H]1CN([C@H](C)CO)C(=O)CCCn2nncc2CO[C@H]1CN(C)Cc1ccc(-c2ccccc2)cc1`?
KDM4C inh: 1; Pf Dd2 growth: -21; T cruzi growth-1: -53

What do the screens show for `O=C(c1cccc(F)c1)N1CCCCN2[C@H](CO)[C@@H](c3ccc(-c4ccc(F)cc4)cc3)[C@H]2C1`?
Pf Dd2 growth: 31; T cruzi growth-1: 80

How did O=C([C@H]1N[C@H]2c3ccc(C4=CCCCC4)c(=O)n3C[C@H]2[C@@H]1CO)N1CCC(Cc2ccccc2)CC1 do in these assays?
KDM4C inh: -2; T cruzi growth-1: 33

Results for COCC#Cc1ccc([C@H]2[C@@H](CO)N3CCCCN(C(=O)Nc4cc(F)ccc4F)C[C@H]23)cc1 ?
KDM4C inh: 1; Pf Dd2 growth: -52; T cruzi growth-1: 101*; T cruzi growth-2: 104*; T cruzi growth-3: 62; 3T3 cytotox: -1; NIH3T3 tox 2: 89*

Results for Cc1ccccc1NC(=O)C1CC=CCC1C(=O)O (centres undefined) ?
IDH1 mut inh: 0

How did COc1ccc(CN(C)C[C@H]2OCCCC[C@@H](C)Oc3ccc(NC(=O)Nc4ccc(F)cc4)cc3C(=O)N([C@H](C)CO)C[C@H]2C)cc1 do in these assays?
KDM4C inh: -2; Pf Dd2 growth: -58; T cruzi growth-1: 86

What do the screens show for `COc1ccc(CN(C)C[C@H]2Oc3c(NC(=O)Nc4ccc(OC)cc4)cccc3C(=O)N([C@@H](C)CO)C[C@H]2C)cc1`?
KDM4C inh: 0; Pf Dd2 growth: -30; T cruzi growth-1: -27; IDH1 mut inh: 2

What do the screens show for `COc1ccccc1-c1ccc2c(c1)O[C@@H](CN(C)C(=O)c1ccncc1)[C@@H](C)CN([C@@H](C)CO)S2(=O)=O`?
KDM4C inh: -1; Pf Dd2 growth: -10; T cruzi growth-1: 108*; IDH1 mut inh: 4; T cruzi growth-2: 96*; T cruzi growth-3: 88; 3T3 cytotox: 10; NIH3T3 tox 2: 25*

What do the screens show for `CCCC(O)/C(=C/C1=C(C(=O)CC(CC(=O)O)OC(N)=O)C(=O)c2cccc(O)c2C1=O)CC(C(=O)O)[N+](C)(C)C` (centres undefined)?
IDH1 mut inh: 3

What do the screens show for `CC(C)CC#Cc1ccc2c(c1)O[C@H](CN(C)C(=O)Nc1ccccc1F)[C@@H](C)CN([C@H](C)CO)S2(=O)=O`?
KDM4C inh: 2; Pf Dd2 growth: -49; T cruzi growth-1: 92*; IDH1 mut inh: 0; T cruzi growth-2: 107*; T cruzi growth-3: 39; 3T3 cytotox: 11; NIH3T3 tox 2: 68*

How did COc1ccc(NC(=O)N(C)C[C@@H]2Oc3cc(C#CCC(C)C)ccc3S(=O)(=O)N([C@H](C)CO)C[C@H]2C)cc1 do in these assays?
KDM4C inh: 7; Pf Dd2 growth: -34; T cruzi growth-1: 89; IDH1 mut inh: 0

Results for O=C(NCc1c(OC(=O)c2cccc([N+](=O)[O-])c2)ccc2ccccc12)c1ccccc1 ?
IDH1 mut inh: 0

How did Cc1ccc(S(=O)(=O)N(C)C[C@@H]2Oc3cc(-c4cccc(F)c4)ccc3S(=O)(=O)N([C@H](C)CO)C[C@H]2C)cc1 do in these assays?
KDM4C inh: -2; Pf Dd2 growth: -58; T cruzi growth-1: 104*; IDH1 mut inh: 0; T cruzi growth-2: 92; T cruzi growth-3: 78; 3T3 cytotox: 69*; NIH3T3 tox 2: 47*

What do the screens show for `Cc1ccc(S(=O)(=O)Nc2ccc3c(c2)C(=O)N([C@H](C)CO)C[C@@H](C)[C@H](CN(C)Cc2ccc(C(F)(F)F)cc2)OCCCC[C@@H](C)O3)cc1`?
KDM4C inh: -1; Pf Dd2 growth: -73

Results for COc1cccc(-c2ccc3c(c2)O[C@@H](CN(C)C(=O)C2CC2)[C@H](C)CN([C@H](C)CO)S3(=O)=O)c1 ?
KDM4C inh: 0; Pf Dd2 growth: -31; T cruzi growth-1: 71

What do the screens show for `CCOC(=O)c1ccc(NC(=O)CN2c3cccc4cccc(c34)S2(=O)=O)cc1`?
IDH1 mut inh: 0

What do the screens show for `O=C1/C(=C/c2cn[nH]c2-c2ccc(F)cc2)CS/C1=C\c1cn[nH]c1-c1ccc(F)cc1`?
IDH1 mut inh: -1

How did C[C@@H]1CN([C@@H](C)CO)C(=O)CCCn2nncc2CO[C@@H]1CN(C)Cc1ccc(C(=O)Nc2ccccc2N)cc1 do in these assays?
KDM4C inh: 0; Pf Dd2 growth: 0; T cruzi growth-1: 82

How did CN(CC(=O)Nc1ccccc1C(C)(C)C)S(=O)(=O)c1ccc(Cl)cc1 do in these assays?
IDH1 mut inh: 0

Results for CC(NS(=O)(=O)c1ccc(F)cc1)C(=O)Nc1cc(Cl)ccc1Oc1ccccc1 (centres undefined) ?
IDH1 mut inh: 0

How did C[C@@H]1CCCCO[C@@H](CN(C)Cc2ccccc2)[C@@H](C)CN([C@H](C)CO)C(=O)c2cc(NC(=O)Nc3ccc(C(F)(F)F)cc3)ccc2O1 do in these assays?
KDM4C inh: 0; Pf Dd2 growth: 32; T cruzi growth-1: inconclusive; T cruzi growth-2: 89; T cruzi growth-3: 115*; 3T3 cytotox: 29; NIH3T3 tox 2: 12

How did C[C@@H]1CN([C@@H](C)CO)C(=O)Cc2cc(NC(=O)Cc3ccccc3)ccc2O[C@@H]1CN(C)Cc1ccc(C(=O)Nc2ccccc2N)cc1 do in these assays?
KDM4C inh: -1; Pf Dd2 growth: -81*; T cruzi growth-1: 102*; T cruzi growth-2: 106*; T cruzi growth-3: 80; 3T3 cytotox: 31; NIH3T3 tox 2: 39*
